From ChEMBL document CHEMBL1139376, “Synthesis and biological activity of human neuropeptide S analogues modified in position 5: identification of potent and pure neuropeptide S receptor antagonists” (J Med Chem, 2009)
Values belong to the compound of their own block, whether it stands above or below them. Active and inactive are the calls of the source. No cut-off for these calls is given here. Where a SMILES comes first, the peptide text is derived from it. [ ]: non-standard residue; d: D form. The star is where a group is joined. Bn = c1ccc(C*)cc1; Acm = CC(=O)NC*; tBu = CC(C)(C)*

What was measured:
[1] = target: T1, Neuropeptide S receptor (Mus musculus) (UniProt Q8BZP8); assay: Agonist activity at mouse NPSR expressed in HEK293 cells upto 10 uM by calcium mobilization assay; assay type: functional, cell-based
T1 sequence (whole entry): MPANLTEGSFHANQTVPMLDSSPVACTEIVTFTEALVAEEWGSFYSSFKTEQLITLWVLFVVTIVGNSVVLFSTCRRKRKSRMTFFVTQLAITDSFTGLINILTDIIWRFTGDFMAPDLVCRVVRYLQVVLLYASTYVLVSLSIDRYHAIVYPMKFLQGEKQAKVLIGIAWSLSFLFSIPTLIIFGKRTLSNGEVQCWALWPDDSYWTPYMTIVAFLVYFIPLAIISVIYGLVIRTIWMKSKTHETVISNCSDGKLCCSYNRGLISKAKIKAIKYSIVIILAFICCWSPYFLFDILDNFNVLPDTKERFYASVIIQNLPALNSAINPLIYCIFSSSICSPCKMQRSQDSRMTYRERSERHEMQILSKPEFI
In short: (§1)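 HEK293 cells stably expressing mouse NPSR were grown in DMEM with 10% FBS, 2 mM glutamine and hygromycin. They were plated on poly-D-lysine wells and, the next day, loaded for 30 min at 37 °C with 3 μM Fluo-4 AM, 2.5 mM probenecid and 0.01% pluronic acid. Fluorescence was read at about 22 °C in HBSS with 20 mM HEPES, probenecid and 500 μM Brilliant Black. The response was the peak fluorescence change as % of baseline, from at least 4 experiments run in duplicate.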

Neuropeptide S receptor = target: T2, Neuropeptide S receptor (Mus musculus, UniProt Q8BZP8); assay: Agonist activity at mouse NPSR expressed in HEK293 cells by calcium mobilization assay; assay type: functional, cell-based; in short: as §1
T2 sequence (Q8BZP8 whole entry): T1 sequence (whole entry)

Mus musculus [2] = assay: Effect on locomotor activity in […] Swiss mouse assessed as immobility time at 1 nmol, icv befor 5 mins observed for 60 mins; assay type: functional, organism-based
In short: (§2)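 Male Swiss mice (2 months, 25–30 g) received peptide i.c.v. at 0.01–1 nmole in 2 μl into the left ventricle under light ether anaesthesia, 5 min before testing. Each mouse was used once, in the light phase, with no food during testing. Activity was tracked for 60 min in 40 × 40 cm cages. Video recorded distance and immobility time, and an infrared beam array counted rearings. There were 4 experiments with 4 mice/group.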

Mus musculus [3] = assay: Effect on locomotor activity in […] Swiss mouse assessed as increase in cumulative distance traveled dosed at 1 nmol, icv before 5 mins observed for 60 mins; assay type: functional, organism-based; in short: as §2
Mus musculus [4] = assay: Effect on locomotor activity in […] Swiss mouse assessed as number of rearings dosed at 1 nmol, icv befor 5 mins observed for 60 mins; assay type: functional, organism-based; in short: as §2
Mus musculus [5] = assay: Effect on locomotor activity in […] Swiss mouse assessed as increase in cumulative distance traveled dosed at 0.1 nmol, icv before 5 mins observed for 60 mins; assay type: functional, organism-based; in short: as §2
Mus musculus [6] = assay: Effect on locomotor activity in […] Swiss mouse assessed as decrease in immobility time at 0.1 nmol, icv before 5 mins observed for 60 mins
Mus musculus [7] = assay: Effect on locomotor activity in […] Swiss mouse assessed as increase in number of rearings dosed at 0.1 nmol, icv before 5 mins observed for 60 mins; assay type: functional, organism-based; in short: as §2
[8] = target: T1, Neuropeptide S receptor (Mus musculus); assay: Agonist activity at mouse NPSR expressed in HEK293 cells by calcium mobilization assay relative to basal level; assay type: functional, cell-based; in short: as §1

Compound: CSCC[C@H](NC(=O)CNC(=O)[C@@H](NC(=O)CNC(=O)[C@@H](NC(=O)[C@@H](CSC(C)(C)C)NC(=O)[C@H](CC(N)=O)NC(=O)[C@H](CCCNC(=N)N)NC(=O)[C@H](Cc1ccccc1)NC(=O)[C@@H](N)CO)C(C)C)[C@@H](C)O)C(=O)N[C@@H](CCCCN)C(=O)N[C@@H](CCCCN)C(=O)N[C@H](C(=O)N[C@@H](CO)C(=O)N[C@@H](Cc1ccccc1)C(=O)N[C@@H](CCC(N)=O)C(=O)N[C@@H](CCCNC(=N)N)C(=O)N[C@@H](C)C(=O)N[C@@H](CCCCN)C(=O)N[C@@H](CO)C(=O)O)[C@@H](C)O (H-SFRN[dC](tBu)VGTGMKKTSFQRAKS-OH)
Activity [1]: inactive

Compound: CSCC[C@H](NC(=O)CNC(=O)[C@@H](NC(=O)CNC(=O)[C@@H](NC(=O)[C@@H](Cc1ccccc1)NC(=O)[C@H](CC(N)=O)NC(=O)[C@H](CCCNC(=N)N)NC(=O)[C@H](Cc1ccccc1)NC(=O)[C@@H](N)CO)C(C)C)[C@@H](C)O)C(=O)N[C@@H](CCCCN)C(=O)N[C@@H](CCCCN)C(=O)N[C@H](C(=O)N[C@@H](CO)C(=O)N[C@@H](Cc1ccccc1)C(=O)N[C@@H](CCC(N)=O)C(=O)N[C@@H](CCCNC(=N)N)C(=O)N[C@@H](C)C(=O)N[C@@H](CCCCN)C(=O)N[C@@H](CO)C(=O)O)[C@@H](C)O (H-SFRN[dF]VGTGMKKTSFQRAKS-OH)
Activity [1]: inactive

Compound: CSCC[C@H](NC(=O)CNC(=O)[C@@H](NC(=O)CNC(=O)[C@@H](NC(=O)[C@@H](CC(C)C)NC(=O)[C@H](CC(N)=O)NC(=O)[C@H](CCCNC(=N)N)NC(=O)[C@H](Cc1ccccc1)NC(=O)[C@@H](N)CO)C(C)C)[C@@H](C)O)C(=O)N[C@@H](CCCCN)C(=O)N[C@@H](CCCCN)C(=O)N[C@H](C(=O)N[C@@H](CO)C(=O)N[C@@H](Cc1ccccc1)C(=O)N[C@@H](CCC(N)=O)C(=O)N[C@@H](CCCNC(=N)N)C(=O)N[C@@H](C)C(=O)N[C@@H](CCCCN)C(=O)N[C@@H](CO)C(=O)O)[C@@H](C)O (H-SFRN[dL]VGTGMKKTSFQRAKS-OH)
EC50 (Neuropeptide S receptor): 89.1 nM

Compound: CSCC[C@H](NC(=O)CNC(=O)[C@@H](NC(=O)CNC(=O)[C@@H](NC(=O)[C@@H](Cc1c[nH]c2ccccc12)NC(=O)[C@H](CC(N)=O)NC(=O)[C@H](CCCNC(=N)N)NC(=O)[C@H](Cc1ccccc1)NC(=O)[C@@H](N)CO)C(C)C)[C@@H](C)O)C(=O)N[C@@H](CCCCN)C(=O)N[C@@H](CCCCN)C(=O)N[C@H](C(=O)N[C@@H](CO)C(=O)N[C@@H](Cc1ccccc1)C(=O)N[C@@H](CCC(N)=O)C(=O)N[C@@H](CCCNC(=N)N)C(=O)N[C@@H](C)C(=O)N[C@@H](CCCCN)C(=O)N[C@@H](CO)C(=O)O)[C@@H](C)O (H-SFRN[dW]VGTGMKKTSFQRAKS-OH)
Activity [1]: inactive

Compound: H-SFRNGVGTGMKKTSFQRAKS-OH [NEUROPEPTIDE S]
Activity (Mus musculus [5]): Active
EC50 (Neuropeptide S receptor): 2.24 nM
Activity (Mus musculus [6]): Active
Activity (Mus musculus [7]): Active

Continued, in another order:

Activity [1]: inactive
Compound: CSCC[C@H](NC(=O)CNC(=O)[C@@H](NC(=O)CNC(=O)[C@@H](NC(=O)[C@@H](CSCNC(C)=O)NC(=O)[C@H](CC(N)=O)NC(=O)[C@H](CCCNC(=N)N)NC(=O)[C@H](Cc1ccccc1)NC(=O)[C@@H](N)CO)C(C)C)[C@@H](C)O)C(=O)N[C@@H](CCCCN)C(=O)N[C@@H](CCCCN)C(=O)N[C@H](C(=O)N[C@@H](CO)C(=O)N[C@@H](Cc1ccccc1)C(=O)N[C@@H](CCC(N)=O)C(=O)N[C@@H](CCCNC(=N)N)C(=O)N[C@@H](C)C(=O)N[C@@H](CCCCN)C(=O)N[C@@H](CO)C(=O)O)[C@@H](C)O (H-SFRN[dC](Acm)VGTGMKKTSFQRAKS-OH)

Activity [1]: inactive
Compound: CSCC[C@H](NC(=O)CNC(=O)[C@@H](NC(=O)CNC(=O)[C@@H](NC(=O)[C@@H](CSCc1ccccc1)NC(=O)[C@H](CC(N)=O)NC(=O)[C@H](CCCNC(=N)N)NC(=O)[C@H](Cc1ccccc1)NC(=O)[C@@H](N)CO)C(C)C)[C@@H](C)O)C(=O)N[C@@H](CCCCN)C(=O)N[C@@H](CCCCN)C(=O)N[C@H](C(=O)N[C@@H](CO)C(=O)N[C@@H](Cc1ccccc1)C(=O)N[C@@H](CCC(N)=O)C(=O)N[C@@H](CCCNC(=N)N)C(=O)N[C@@H](C)C(=O)N[C@@H](CCCCN)C(=O)N[C@@H](CO)C(=O)O)[C@@H](C)O (H-SFRN[dC](Bn)VGTGMKKTSFQRAKS-OH)

Activity [1]: inactive
Compound: CSCC[C@H](NC(=O)CNC(=O)[C@@H](NC(=O)CNC(=O)[C@@H](NC(=O)[C@@H](CCSC)NC(=O)[C@H](CC(N)=O)NC(=O)[C@H](CCCNC(=N)N)NC(=O)[C@H](Cc1ccccc1)NC(=O)[C@@H](N)CO)C(C)C)[C@@H](C)O)C(=O)N[C@@H](CCCCN)C(=O)N[C@@H](CCCCN)C(=O)N[C@H](C(=O)N[C@@H](CO)C(=O)N[C@@H](Cc1ccccc1)C(=O)N[C@@H](CCC(N)=O)C(=O)N[C@@H](CCCNC(=N)N)C(=O)N[C@@H](C)C(=O)N[C@@H](CCCCN)C(=O)N[C@@H](CO)C(=O)O)[C@@H](C)O (H-SFRN[dM]VGTGMKKTSFQRAKS-OH)

Activity [1]: inactive
Compound: CSCC[C@H](NC(=O)CNC(=O)[C@@H](NC(=O)CNC(=O)[C@@H](NC(=O)[C@H](NC(=O)[C@H](CC(N)=O)NC(=O)[C@H](CCCNC(=N)N)NC(=O)[C@H](Cc1ccccc1)NC(=O)[C@@H](N)CO)C(C)C)C(C)C)[C@@H](C)O)C(=O)N[C@@H](CCCCN)C(=O)N[C@@H](CCCCN)C(=O)N[C@H](C(=O)N[C@@H](CO)C(=O)N[C@@H](Cc1ccccc1)C(=O)N[C@@H](CCC(N)=O)C(=O)N[C@@H](CCCNC(=N)N)C(=O)N[C@@H](C)C(=O)N[C@@H](CCCCN)C(=O)N[C@@H](CO)C(=O)O)[C@@H](C)O (H-SFRN[dV]VGTGMKKTSFQRAKS-OH)
Activity (Mus musculus [2]): Active
Activity (Mus musculus [3]): Active
Activity (Mus musculus [4]): Active

Emax [8]: 30%
Compound: H-SFRNWVGTGMKKTSFQRAKS-OH
